Experimental data from ChEMBL document CHEMBL4052795, “Synthesis and evaluation of modified chalcone based p53 stabilizing agents” (2017).
The source made the active and inactive calls. The calls are words filed in the database; no cut-off is given here.

How the values were obtained:
[1] = system: HCT-116; test: Antiproliferative activity against human HCT116 cells assessed as growth inhibition after 3 days by SRB assay; assay type: functional; settings: HCT-116, 72 h
Outline: (§1)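 Cells treated in duplicate in 96-well format with three-fold serial dilutions from 50 µM; DMSO solvent control, Nutlin-3 positive control. Sulforhodamine B staining after 3 days; GI50 derived from dilution series.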

[2] = system: CAL-51; test: Antiproliferative activity against human CAL51 cells assessed as growth inhibition after 3 days by SRB assay; assay type: functional; settings: CAL-51, 72 h; outline: as §1
[3] = system: HCT-116; test: Antiproliferative activity against human HCT116 cells at 25 uM after 3 days by SRB assay relative to control; assay type: functional; settings: HCT-116, 72 h
[4] = system: HCT-116; test: Antiproliferative activity against human HCT116 cells at 50 uM after 3 days by SRB assay relative to control; assay type: functional; settings: HCT-116, 72 h
[5] = biological target: Cellular tumor antigen p53 (Homo sapiens) (UniProt P04637); test: Induction of p53 stabilization in human HCT116 cells assessed as ratio of p53 expression levels to GAPDH expression levels at 12.5 uM after 8 hrs by immunoblot analysis; assay type: cell-based
Cellular tumor antigen p53 (Homo sapiens), sequence (P04637 whole entry, looked up): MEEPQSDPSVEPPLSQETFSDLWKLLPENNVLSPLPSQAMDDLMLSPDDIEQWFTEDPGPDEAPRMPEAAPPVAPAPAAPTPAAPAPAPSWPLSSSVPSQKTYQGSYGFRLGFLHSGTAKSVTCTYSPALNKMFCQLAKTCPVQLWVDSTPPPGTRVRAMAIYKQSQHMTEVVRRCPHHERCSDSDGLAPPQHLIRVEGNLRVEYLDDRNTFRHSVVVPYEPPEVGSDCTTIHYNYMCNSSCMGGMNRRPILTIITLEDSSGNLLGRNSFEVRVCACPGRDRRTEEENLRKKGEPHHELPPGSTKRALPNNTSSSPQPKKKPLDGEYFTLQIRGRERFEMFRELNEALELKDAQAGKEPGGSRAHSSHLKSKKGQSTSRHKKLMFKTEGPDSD
Outline: (§2)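 HCT116 treated with 6.25, 12.5 or 25 µM for 4 or 8 h; 10 µM Nutlin-3 positive control, DMSO solvent control. Lysates immunoblotted for p53 and GAPDH; band densities quantified, p53 normalized to GAPDH and expressed as fold change versus DMSO.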

[6] = biological target: Cellular tumor antigen p53 (Homo sapiens) (UniProt P04637); test: Induction of p53 stabilization in human HCT116 cells assessed as ratio of p53 expression levels to GAPDH expression levels at 25 uM after 4 hrs by immunoblot analysis; assay type: cell-based; outline: as §2
[7] = biological target: Cellular tumor antigen p53 (Homo sapiens) (UniProt P04637); test: Induction of p53 stabilization in human HCT116 cells assessed as ratio of p53 expression levels to GAPDH expression levels at 6.25 uM after 8 hrs by immunoblot analysis; assay type: cell-based; outline: as §2
[8] = biological target: Cellular tumor antigen p53 (Homo sapiens) (UniProt P04637); test: Induction of p53 stabilization in human HCT116 cells assessed as ratio of p53 expression levels to GAPDH expression levels after 4 hrs by immunoblot analysis; assay type: cell-based; outline: as §2
[9] = biological target: Cellular tumor antigen p53 (Homo sapiens) (UniProt P04637); test: Induction of p53 stabilization in human HCT116 cells assessed as increase in p53 expression levels at 12.5 uM measured up to 90 mins in presence of varying concentrations of cycloheximide by immunoblot analysis; assay type: cell-based
Outline: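 Cycloheximide chase in HCT116: cells given cycloheximide with or without 12.5 µM compound, samples collected at timed points; immunoblot for p53 and alpha-tubulin, p53 normalized to alpha-tubulin.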

[10] = biological target: Cellular tumor antigen p53 (Homo sapiens) (UniProt P04637); test: Induction of p53 stabilization in human HCT116 cells assessed as ratio of p53 expression levels to GAPDH expression levels at 6.25 uM after 4 hrs by immunoblot analysis; assay type: cell-based; outline: as §2
[11] = biological target: Cellular tumor antigen p53 (Homo sapiens) (UniProt P04637); test: Induction of p53 stabilization in human HCT116 cells assessed as ratio of p53 expression levels to GAPDH expression levels after 8 hrs by immunoblot analysis; assay type: cell-based; outline: as §2
[12] = biological target: Cellular tumor antigen p53 (Homo sapiens) (UniProt P04637); test: Induction of p53 stabilization in human HCT116 cells assessed as ratio of p53 expression levels to GAPDH expression levels at 25 uM after 8 hrs by immunoblot analysis; assay type: cell-based; outline: as §2
[13] = biological target: Cellular tumor antigen p53 (Homo sapiens) (UniProt P04637); test: Induction of p53 stabilization in human HCT116 cells assessed as ratio of p53 expression levels to GAPDH expression levels at 12.5 uM after 4 hrs by immunoblot analysis; assay type: cell-based; outline: as §2
[14] = biological target: Cellular tumor antigen p53 (Homo sapiens) (UniProt P04637); test: Induction of p53 stabilization in human HCT116 cells assessed as increase in p53 expression levels at 6.25 to 25 uM after 8 hrs by immunoblot analysis; assay type: cell-based; outline: as §2
[15] = biological target: Cellular tumor antigen p53 (Homo sapiens) (UniProt P04637); test: Induction of p53 stabilization in human HCT116 cells assessed as increase in p53 expression levels at 6.25 to 25 uM after 4 hrs by immunoblot analysis; assay type: cell-based; outline: as §2

Work on O=C(/C=C/c1ccccc1Cl)c1ccc(OCc2ccccc2)cc1 yielded a GI50 [1] of 14.9 µM, a GI50 [2] of 7.1 µM and an inhibition at 25 µM [3] of 54.5%. It also gave an inhibition at 50 µM [4] of 99.7%.
Work on O=C(/C=C/c1ccc(Cl)cc1)c1ccc(OCc2ccccc2)cc1 yielded a GI50 [1] of over 50 µM, a GI50 [2] of over 50 µM and an inhibition at 25 µM [3] of 0.3%.
Compound Cc1ccc(COc2ccc(C(=O)/C=C/c3ccc(F)cc3)cc2)cc1 has a GI50 [1] of over 50 µM, a GI50 [2] of over 50 µM and an inhibition at 50 µM [4] of 15.4%.
In the case of COc1ccc(/C=C/C(=O)c2ccccc2)cc1 [4-METHOXY CHALCONE], the Ratio [5] was 1.2, the Ratio [6] was 1.53 and the Ratio [7] was 1.34. The Activity [8] was “Dose-dependent effect”, the GI50 [1] was 3.86 µM and the Activity [9] was “Active”. For the same compound, the Ratio [10] was 1.11, the Activity [11] was “Dose-dependent effect” and the GI50 [2] was 2.69 µM. The inhibition at 25 µM [3] was 100%, the Ratio [12] was 1.7 and the Ratio [13] was 1.41. For the same compound, the inhibition at 50 µM [4] was 99.7%.
O=C(/C=C/c1ccc(F)cc1)c1ccc(OCc2ccccc2)cc1 gave a GI50 [1] of over 50 µM and a GI50 [2] of over 50 µM.
Work on COc1ccc(C(=O)/C=C/c2ccccc2)cc1 [4'-METHOXYCHALCONE] yielded a GI50 [1] of 3.57 µM, a GI50 [2] of 3.33 µM and an inhibition at 25 µM [3] of 99.7%. The inhibition at 50 µM [4] was 98.2%.
O=C(/C=C/c1ccccc1)c1ccccc1 [CHALCONE] showed a GI50 [1] of 3.96 µM, a GI50 [2] of 1.85 µM and an inhibition at 25 µM [3] of 100%. For the same compound, the inhibition at 50 µM [4] was 97.5%.
For O=C(/C=C/c1ccc([N+](=O)[O-])cc1)c1ccccc1, the GI50 [1] was 3.13 µM, the GI50 [2] was 1.21 µM and the inhibition at 25 µM [3] was 99.7%. For the same compound, the inhibition at 50 µM [4] was 100%.
O=C(/C=C/c1ccc(Cl)cc1)c1ccccc1 [4-CHLORO CHALCONE] gave a Ratio [5] of 1.15, a Ratio [6] of 3.62 and a Ratio [7] of 1.38. For the same compound, the Activity [8] was “Dose-dependent effect”, the GI50 [1] was 16.5 µM and the Ratio [10] was 1.24. The Activity [11] was “Dose-dependent effect”, the GI50 [2] was 5.85 µM and the inhibition at 25 µM [3] was 97.5%. For the same compound, the Ratio [12] was 1.76, the Ratio [13] was 3.1 and the inhibition at 50 µM [4] was 100%.
For COc1ccc(/C=C/C(=O)c2ccc(OCc3ccccc3)cc2)cc1, the GI50 [1] was 36.9 µM, the GI50 [2] was over 50 µM and the inhibition at 25 µM [3] was 9.5%. For the same compound, the inhibition at 50 µM [4] was 13.2%.
With O=C(/C=C/c1cccc([N+](=O)[O-])c1)c1ccccc1 the GI50 [1] was 4.47 µM, the GI50 [2] was 1.08 µM and the inhibition at 25 µM [3] was 100%. The inhibition at 50 µM [4] was 99.7%.
Work on Cc1ccc(COc2ccc(C(=O)/C=C/c3ccccc3)cc2)cc1 yielded a GI50 [1] of over 50 µM, a GI50 [2] of 43.2 µM and an inhibition at 25 µM [3] of 4%.
In the case of COc1cc(/C=C/C(=O)c2ccccc2)cc(OC)c1OC, the GI50 [1] was 0.473 µM, the GI50 [2] was 0.78 µM and the inhibition at 25 µM [3] was 99.4%. It also gave an inhibition at 50 µM [4] of 99.7%.
With COc1ccc(C2=N[C@H](c3ccc(Cl)cc3)[C@H](c3ccc(Cl)cc3)N2C(=O)N2CCNC(=O)C2)c(OC(C)C)c1 the GI50 [1] was 1.52 µM.
O=C(/C=C/c1ccc(OCc2ccccc2)cc1)c1ccccc1 gave a GI50 [1] of over 50 µM, a GI50 [2] of 24.7 µM and an inhibition at 25 µM [3] of 52.3%. For the same compound, the inhibition at 50 µM [4] was 49.5%.
In the case of O=C(/C=C/c1ccccc1)c1ccc(OCc2ccccc2)cc1, the GI50 [1] was over 50 µM, the GI50 [2] was 28.9 µM and the inhibition at 25 µM [3] was 24.3%. For the same compound, the inhibition at 50 µM [4] was 33.8%.
COc1cccc(/C=C/C(=O)c2ccc(OCc3ccccc3)cc2)c1 was tested, and the GI50 [1] was 35.4 µM, the GI50 [2] was 13.7 µM and the inhibition at 25 µM [3] was 35.4%. It also gave an inhibition at 50 µM [4] of 76%.
Work on O=C(/C=C/c1ccccc1[N+](=O)[O-])c1ccccc1 yielded a GI50 [1] of 7.69 µM, a GI50 [2] of 2.59 µM and an inhibition at 25 µM [3] of 100%. For the same compound, the inhibition at 50 µM [4] was 100%.
With COc1ccc(CCC(=O)c2ccccc2)cc1 the Activity [14] was “inactive”, the Activity [15] was “inactive” and the GI50 [1] was over 100 µM.
For Cc1ccc(COc2ccc(C(=O)/C=C/c3ccc(Cl)cc3)cc2)cc1, the GI50 [1] was over 50 µM, the GI50 [2] was over 50 µM and the inhibition at 25 µM [3] was 12.3%. For the same compound, the inhibition at 50 µM [4] was 16.9%.
